The nature of test [1]: Reduction of c-KIT protein expression in human K562 cells at 3 uM measured after 24 hrs by Western blotting analysis relative to control. It counts as functional. The method, boiled down: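 K562 cells were treated with ligand (3 and 6 μM or 5.5 and 11 μM). c-KIT protein was measured by Western blot with GAPDH as the housekeeping reference, relative to control.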
Test [2] concerns K562. Description: Attenuation of proto-oncogene expression in human c-KIT-positive K562 cells assessed as reduction in BCL-2 oncogene expression at 3 uM measured after 24 hrs by qRT-PCR analysis relative to control. Format: functional. The method, boiled down: (§1)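 K562 cells treated 24 h at two doses per ligand (3 and 6 μM, 5.5 and 11 μM; positive control 2 and 4 μM). c-KIT, c-MYC and BCL-2 mRNA measured by qRT-PCR and normalized to housekeeping gene 18s, relative to untreated control.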
For orientation: Quantitative PCR measures a nucleic acid by following its amplification.

Test [3] deals with K562. Briefly: Attenuation of proto-oncogene expression in human c-KIT-positive K562 cells assessed as reduction in c-MYC oncogene expression at 3 uM measured after 24 hrs by qRT-PCR analysis relative to control. It counts as functional. The method, boiled down:
as §1

Test [4] deals with Quadruplex DNA. Briefly: Binding affinity to G-quadruplex BCL-2 5-FAM-AGGGGCGGGCGCGGGAGGAAGGGGGCGGGAGCGGGGCTG-TAMRA-3 (unknown origin) assessed as dissociation constant by measuring thermogram by isothermal titration calorimetry (ITC) assay. Format: nucleic-acid assay. The method, boiled down:
(§2)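 ITC of ligand binding to folded G4 in 100 mM Tris-KCl buffer, pH 7.4. Kd and stoichiometry were obtained from the isothermal heat curve and binding isotherm.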
Background: In ITC the heat of successive injections is recorded.

Test [5] can be described thus: Reduction of c-MYC oncogene expression in human K562 cells transfected with c-MYC plasmid construct assessed as reduction in luciferase expression at 6 uM measured after 36 hrs by luciferase reporter assay. It counts as functional. An outline of the steps:
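Promoter luciferase reporter: K562 cells transfected with a c-MYC promoter G4-containing luciferase-expressing plasmid, then ligand-treated at two doses each (3 and 6 μM, or 5.5 and 11 μM); read-out as relative luciferase expression, reported as percent reduction.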
Background: A reporter such as luciferase makes a cellular process visible.

Test [6] addresses Quadruplex DNA. Briefly: Binding affinity to G-quadruplex c-MYC 5-FAM-TGGGGAGGGTGGGGAGGGTGGGGAAGG-TAMRA-3 (unknown origin) assessed as dissociation constant by fluorescence spectroscopy assay. It counts as nucleic-acid assay. The method, boiled down:
(§3)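 Fluorimetric titration of ligand held at 1.0 μM with increasing concentrations of G4 or dsDNA until saturation. Change in ligand fluorescence intensity was fitted for Kd. Run in 100 mM Tris-KCl buffer, pH 7.4.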

For test [7], the target named is Quadruplex DNA. Briefly: Binding affinity to G-quadruplex VEGF 5-FAM-CGGGGCGGGCCGGGGGCGGGGT-TAMRA-3 (unknown origin) assessed as dissociation constant by measuring thermogram by isothermal titration calorimetry (ITC) assay. Format: nucleic-acid assay. An outline of the steps: as §2
In test [8] the test system is Quadruplex DNA. Description: Binding affinity to G-quadruplex c-KIT1 5-FAM-GGGAGGGCGCTGGGAGGAGGG-TAMRA-3 (unknown origin) assessed as increase in melting temperature by CD spectra analysis. Format: nucleic-acid assay.
The test system of test [9] is Quadruplex DNA. Description: Stabilization of fluorophore tagged G-quadruplex c-KIT1 (unknown origin) assessed as change in melting temperature in presence of 0 to 100 equiv calf thymus DNA at 1 uM incubated for 1 hr in dark condition by competitive FRET-based melting assay. Format: nucleic-acid assay. An outline of the steps:
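Competitive FRET melting with fluorophore-labeled c-KIT 1 G-quadruplex and 1 μM ligand. Unlabeled calf thymus DNA was added at 0, 1, 5, 10, 50 and 100 molar equivalents over the labeled DNA, and ΔTm was monitored.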

The subject of test [10] is Quadruplex DNA. Briefly: Stabilization of G-quadruplex c-KIT2 5-FAM-GGGCGGGCGCGAGGGAGGGG-TAMRA-3 (unknown origin) assessed as change in melting temperature at 1 uM incubated for 1 hr in dark condition by FRET-based melting assay. Format: nucleic-acid assay. An outline of the steps: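 FRET melting of dual-fluorophore-tagged oligonucleotides (200 nM) in 60 mM potassium cacodylate buffer, pH 7.4, with ligand at 1 μM; ΔTm taken against the ligand-free oligonucleotide Tm as control.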

Test [11] concerns K562. Briefly: Induction of apoptosis in human K562 cells assessed as cell death at 6 uM incubated for 24 hrs by FITC-Annexin V and PI analysis relative to control. It counts as functional. The method, boiled down:
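K562 cells after ligand treatment dual-stained with annexin V and propidium iodide. Apoptotic cell populations (early and late) scored by flow cytometry dot plot analysis.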

Test [12] has as its target Quadruplex DNA. Briefly: Binding affinity to G-quadruplex c-MYC 5-FAM-TGGGGAGGGTGGGGAGGGTGGGGAAGG-TAMRA-3 (unknown origin) assessed as dissociation constant by measuring thermogram by isothermal titration calorimetry (ITC) assay. Format: nucleic-acid assay. The method, boiled down:
as §2

A short description of test [13]: Reduction of c-KIT oncogene expression in human K562 cells transfected with c-KIT plasmid construct assessed as reduction in luciferase expression at 3 uM measured after 36 hrs by luciferase reporter assay. It counts as functional. An outline of the steps:
(§4)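 K562 cells were transfected with luciferase plasmids carrying the c-KIT, c-MYC or BCL-2 promoter G4. They were then treated with ligand (3 and 6 μM or 5.5 and 11 μM), and relative luciferase expression was measured.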

Test [14] is described as follows: Reduction of BCL-2 oncogene expression in human K562 cells transfected with BCL-2 plasmid construct assessed as reduction in luciferase expression at 3 uM measured after 36 hrs by luciferase reporter assay. Format: functional. An outline of the steps:
as §4

For test [15], the system named is Quadruplex DNA. Briefly: Binding affinity to excessive G-quadruplex VEGF 5-FAM-CGGGGCGGGCCGGGGGCGGGGT-TAMRA-3 (unknown origin) assessed as fold increase in fluorescence intensity at 1 uM incubated for 1 hr in dark condition by fluorescence spectroscopy assay. Format: nucleic-acid assay. The method, boiled down:
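Fluorimetric titration in 100 mM Tris-KCl buffer, pH 7.4. Ligand fixed at 1.0 μM and titrated with increasing concentrations of each G-quadruplex until fluorescence saturation. The fold increase in ligand fluorescence intensity was read, and Kd was derived from the titration plot.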

The target in test [16] is Quadruplex DNA. Description: Binding affinity to G-quadruplex VEGF 5-FAM-CGGGGCGGGCCGGGGGCGGGGT-TAMRA-3 (unknown origin) assessed as dissociation constant by fluorescence spectroscopy assay. It counts as nucleic-acid assay. An outline of the steps:
as §3

The subject of test [17] is K562. Briefly: Induction of apoptosis in human K562 cells assessed as apoptosis incubated for 24 hrs by FITC-Annexin V and PI based flow cytometry. Format: functional, cell-based. The method, boiled down:
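K562 cells were treated with ligand (3 and 6 μM or 5.5 and 11 μM) and dual-stained with annexin V and PI. Early and late apoptotic populations were quantified by flow cytometry dot plot analysis.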

In test [18] the test system is Quadruplex DNA. Briefly: Binding affinity to excessive G-quadruplex c-KIT1 5-FAM-GGGAGGGCGCTGGGAGGAGGG-TAMRA-3 (unknown origin) assessed as fold increase in fluorescence intensity at 1 uM incubated for 1 hr in dark condition by fluorescence spectroscopy assay relative to c-KIT2. It counts as nucleic-acid assay. The method, boiled down: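 Ligand (1.0 μM) titrated to saturation with increasing G-quadruplex in 100 mM Tris-KCl buffer, pH 7.4. The value is the ratio of the c-KIT 1 fold change in fluorescence intensity to the fold change obtained with VEGF or c-KIT 2.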

For test [19], the target named is Quadruplex DNA. Briefly: Binding affinity to G-quadruplex c-KIT1 5-FAM-GGGAGGGCGCTGGGAGGAGGG-TAMRA-3 (unknown origin) assessed as dissociation constant by fluorescence spectroscopy assay. It counts as nucleic-acid assay.
Test [20] in a line: Reduction of BCL-2 oncogene expression in human K562 cells transfected with BCL-2 plasmid construct assessed as reduction in luciferase expression at 6 uM measured after 36 hrs by luciferase reporter assay. Format: functional. The method, boiled down: as §4

The structures appear in SMILES notation. Active and inactive are the calls of the source. The rule behind the calls is not given here.

As a reminder, the inhibition is how much of the control response was suppressed. One may read the Kd as the free concentration of one partner at which half of the binding sites on the other are occupied at equilibrium, for simple one-to-one binding. By ΔTm is commonly meant the change in melting temperature against a reference sample. With `CN(C)CCCNC(=O)c1ccc(-n2cc(-c3ccc4[nH]c5ccccc5c4c3)nn2)cc1`, the inhibition at 3 µM is 23.3% in test [1]; 29% in the test on K562 [2]; 15% with K562 [3]; 22% in test [13]; 7.8% in [14]. The Kd was 10.8 µM on Quadruplex DNA [4]; 2.7 µM on Quadruplex DNA [6]; 15.9 µM at Quadruplex DNA [7]; 6.2 µM on Quadruplex DNA [12]; 2.9 µM at Quadruplex DNA [16]; 1.4 µM at Quadruplex DNA [19]. Besides, the inhibition at 6 µM in [5] came out at 12.3%; in test [20] it was 15.8%. Further, the ΔTm with Quadruplex DNA [8] is 16 °C; with Quadruplex DNA [10] it was 9.9 °C. Further, the outcome in the test on Quadruplex DNA [9] was Active. The Activity is 63% with K562 [11] and “Dose-Dependent Effect” in the test on K562 [17]. Moreover, the fold change (FC) in the test with Quadruplex DNA [15] came out at 2.1; in the test on Quadruplex DNA [18] it was 3.2.

Source of the values: ChEMBL document CHEMBL5344453, “Selective Recognition of c-KIT 1 G-Quadruplex by Structural Tuning of Heteroaromatic Scaffolds and Side Chains” (ACS Med Chem Lett, 2024).
